Assay results from ChEMBL document CHEMBL3392961, “Synthesis and in vitro characterization of cinnoline and benzimidazole analogues as phosphodiesterase 10A inhibitors” (Bioorg Med Chem Lett, 2015).

Experiments:
[1] = biological target: cAMP and cAMP-inhibited cGMP 3',5'-cyclic phosphodiesterase 10A (Homo sapiens, UniProt Q9Y233); assay: Inhibition of human recombinant PDE10A catalytic domain pre-incubated for 5 mins before [3H]cAMP substrate addition and measured 20 mins post substrate addition by scintillation proximity assay
Sequence of cAMP and cAMP-inhibited cGMP 3',5'-cyclic phosphodiesterase 10A (Q9Y233 whole entry, the tested form may be a part): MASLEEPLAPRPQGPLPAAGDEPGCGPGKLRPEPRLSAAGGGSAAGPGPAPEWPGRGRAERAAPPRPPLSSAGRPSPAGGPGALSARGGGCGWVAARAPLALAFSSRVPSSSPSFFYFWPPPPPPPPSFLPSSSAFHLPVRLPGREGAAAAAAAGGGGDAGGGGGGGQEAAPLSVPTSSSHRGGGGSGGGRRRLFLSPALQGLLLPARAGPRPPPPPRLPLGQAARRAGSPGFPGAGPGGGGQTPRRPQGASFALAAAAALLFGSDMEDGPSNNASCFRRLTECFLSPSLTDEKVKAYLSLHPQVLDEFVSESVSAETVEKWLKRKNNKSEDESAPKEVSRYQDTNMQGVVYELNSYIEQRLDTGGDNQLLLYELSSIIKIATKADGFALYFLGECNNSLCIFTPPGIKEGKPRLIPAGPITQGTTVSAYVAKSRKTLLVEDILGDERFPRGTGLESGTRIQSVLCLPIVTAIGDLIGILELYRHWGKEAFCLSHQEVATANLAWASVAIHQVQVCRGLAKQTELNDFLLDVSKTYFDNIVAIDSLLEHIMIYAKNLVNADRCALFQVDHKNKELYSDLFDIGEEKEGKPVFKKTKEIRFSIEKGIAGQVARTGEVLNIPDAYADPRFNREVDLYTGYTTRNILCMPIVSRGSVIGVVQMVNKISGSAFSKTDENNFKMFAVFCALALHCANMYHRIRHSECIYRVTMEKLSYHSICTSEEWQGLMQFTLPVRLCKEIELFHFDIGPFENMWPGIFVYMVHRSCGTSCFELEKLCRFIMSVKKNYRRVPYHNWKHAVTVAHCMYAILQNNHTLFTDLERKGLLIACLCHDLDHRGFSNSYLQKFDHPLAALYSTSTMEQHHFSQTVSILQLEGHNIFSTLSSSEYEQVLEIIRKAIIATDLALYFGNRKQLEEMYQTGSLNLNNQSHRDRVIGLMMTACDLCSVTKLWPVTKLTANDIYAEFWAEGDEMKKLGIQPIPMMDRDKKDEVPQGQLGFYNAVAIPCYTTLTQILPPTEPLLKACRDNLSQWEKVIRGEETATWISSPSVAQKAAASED

[2] = biological target: 3',5'-cyclic-AMP phosphodiesterase 4B (Homo sapiens, UniProt Q07343); assay: Inhibition of human recombinant PDE4B pre-incubated for 5 mins before [3H]cAMP substrate addition and measured 20 mins post substrate addition by scintillation proximity assay
Sequence of 3',5'-cyclic-AMP phosphodiesterase 4B (Q07343 whole entry): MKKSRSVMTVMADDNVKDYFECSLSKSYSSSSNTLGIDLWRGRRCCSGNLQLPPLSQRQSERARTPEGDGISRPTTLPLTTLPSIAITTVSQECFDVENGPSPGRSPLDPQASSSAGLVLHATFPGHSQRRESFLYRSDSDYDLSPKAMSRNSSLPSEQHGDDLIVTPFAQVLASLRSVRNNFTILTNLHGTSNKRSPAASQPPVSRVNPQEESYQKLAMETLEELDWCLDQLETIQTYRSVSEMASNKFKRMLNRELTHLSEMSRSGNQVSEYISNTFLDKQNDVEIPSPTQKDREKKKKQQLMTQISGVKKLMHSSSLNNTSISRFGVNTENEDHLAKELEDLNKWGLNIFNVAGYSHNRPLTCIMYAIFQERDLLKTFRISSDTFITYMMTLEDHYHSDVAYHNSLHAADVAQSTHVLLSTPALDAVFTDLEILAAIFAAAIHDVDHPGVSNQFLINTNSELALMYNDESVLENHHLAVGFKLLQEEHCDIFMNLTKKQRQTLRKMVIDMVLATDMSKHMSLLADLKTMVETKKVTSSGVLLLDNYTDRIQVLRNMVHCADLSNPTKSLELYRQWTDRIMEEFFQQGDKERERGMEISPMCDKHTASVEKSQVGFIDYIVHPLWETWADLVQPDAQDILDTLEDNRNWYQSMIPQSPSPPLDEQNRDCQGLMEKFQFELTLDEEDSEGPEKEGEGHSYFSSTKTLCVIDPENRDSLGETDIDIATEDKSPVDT
In short: (§1)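 Scintillation proximity assay on a fixed amount of recombinant human PDE enzyme, run across varying inhibitor concentrations. The tritiated cyclic nucleotide substrate was used at 1/3 of Km. Background was subtracted, counts were plotted against inhibitor concentration, and IC50 was fitted by non-linear regression. Values are mean ± SD from at least three experiments.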

[3] = biological target: cGMP-inhibited 3',5'-cyclic phosphodiesterase 3A (Homo sapiens, UniProt Q14432); assay: Inhibition of human recombinant PDE3A pre-incubated for 5 mins before [3H]cAMP substrate addition and measured 20 mins post substrate addition by scintillation proximity assay; in short: as §1
Sequence of cGMP-inhibited 3',5'-cyclic phosphodiesterase 3A (Q14432 whole entry): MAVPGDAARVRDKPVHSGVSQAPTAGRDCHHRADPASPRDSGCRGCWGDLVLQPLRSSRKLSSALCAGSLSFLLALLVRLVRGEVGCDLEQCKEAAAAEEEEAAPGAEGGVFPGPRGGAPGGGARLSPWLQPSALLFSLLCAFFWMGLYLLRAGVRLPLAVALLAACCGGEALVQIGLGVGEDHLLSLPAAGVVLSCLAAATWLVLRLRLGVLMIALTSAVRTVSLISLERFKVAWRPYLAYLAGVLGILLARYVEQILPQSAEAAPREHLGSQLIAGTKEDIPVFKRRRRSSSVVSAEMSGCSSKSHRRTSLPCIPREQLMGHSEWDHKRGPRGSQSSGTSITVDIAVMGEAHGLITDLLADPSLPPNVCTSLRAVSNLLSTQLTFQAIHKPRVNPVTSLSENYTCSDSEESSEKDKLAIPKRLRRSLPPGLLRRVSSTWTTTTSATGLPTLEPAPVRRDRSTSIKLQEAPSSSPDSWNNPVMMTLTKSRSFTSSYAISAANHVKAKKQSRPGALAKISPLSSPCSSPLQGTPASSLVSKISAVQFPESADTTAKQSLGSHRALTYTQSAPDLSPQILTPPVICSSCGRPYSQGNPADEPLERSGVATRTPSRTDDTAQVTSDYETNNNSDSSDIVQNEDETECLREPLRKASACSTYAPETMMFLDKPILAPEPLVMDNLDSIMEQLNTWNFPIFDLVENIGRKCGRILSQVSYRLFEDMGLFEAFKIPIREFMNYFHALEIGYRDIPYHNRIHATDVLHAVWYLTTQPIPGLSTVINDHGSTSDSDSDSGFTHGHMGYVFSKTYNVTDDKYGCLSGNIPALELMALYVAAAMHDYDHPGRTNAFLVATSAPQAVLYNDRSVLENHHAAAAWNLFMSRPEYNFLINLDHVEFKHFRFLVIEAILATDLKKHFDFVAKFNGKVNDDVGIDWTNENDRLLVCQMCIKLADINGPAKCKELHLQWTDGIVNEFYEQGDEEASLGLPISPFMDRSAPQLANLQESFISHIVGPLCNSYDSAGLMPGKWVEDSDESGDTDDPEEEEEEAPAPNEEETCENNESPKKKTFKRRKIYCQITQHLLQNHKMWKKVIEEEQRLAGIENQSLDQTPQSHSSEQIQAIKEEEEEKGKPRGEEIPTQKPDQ

[4] = biological target: cGMP-inhibited 3',5'-cyclic phosphodiesterase 3B (Homo sapiens, UniProt Q13370); assay: Inhibition of human recombinant PDE3B pre-incubated for 5 mins before [3H]cAMP substrate addition and measured 20 mins post substrate addition by scintillation proximity assay; in short: as §1
Sequence of cGMP-inhibited 3',5'-cyclic phosphodiesterase 3B (Q13370 whole entry): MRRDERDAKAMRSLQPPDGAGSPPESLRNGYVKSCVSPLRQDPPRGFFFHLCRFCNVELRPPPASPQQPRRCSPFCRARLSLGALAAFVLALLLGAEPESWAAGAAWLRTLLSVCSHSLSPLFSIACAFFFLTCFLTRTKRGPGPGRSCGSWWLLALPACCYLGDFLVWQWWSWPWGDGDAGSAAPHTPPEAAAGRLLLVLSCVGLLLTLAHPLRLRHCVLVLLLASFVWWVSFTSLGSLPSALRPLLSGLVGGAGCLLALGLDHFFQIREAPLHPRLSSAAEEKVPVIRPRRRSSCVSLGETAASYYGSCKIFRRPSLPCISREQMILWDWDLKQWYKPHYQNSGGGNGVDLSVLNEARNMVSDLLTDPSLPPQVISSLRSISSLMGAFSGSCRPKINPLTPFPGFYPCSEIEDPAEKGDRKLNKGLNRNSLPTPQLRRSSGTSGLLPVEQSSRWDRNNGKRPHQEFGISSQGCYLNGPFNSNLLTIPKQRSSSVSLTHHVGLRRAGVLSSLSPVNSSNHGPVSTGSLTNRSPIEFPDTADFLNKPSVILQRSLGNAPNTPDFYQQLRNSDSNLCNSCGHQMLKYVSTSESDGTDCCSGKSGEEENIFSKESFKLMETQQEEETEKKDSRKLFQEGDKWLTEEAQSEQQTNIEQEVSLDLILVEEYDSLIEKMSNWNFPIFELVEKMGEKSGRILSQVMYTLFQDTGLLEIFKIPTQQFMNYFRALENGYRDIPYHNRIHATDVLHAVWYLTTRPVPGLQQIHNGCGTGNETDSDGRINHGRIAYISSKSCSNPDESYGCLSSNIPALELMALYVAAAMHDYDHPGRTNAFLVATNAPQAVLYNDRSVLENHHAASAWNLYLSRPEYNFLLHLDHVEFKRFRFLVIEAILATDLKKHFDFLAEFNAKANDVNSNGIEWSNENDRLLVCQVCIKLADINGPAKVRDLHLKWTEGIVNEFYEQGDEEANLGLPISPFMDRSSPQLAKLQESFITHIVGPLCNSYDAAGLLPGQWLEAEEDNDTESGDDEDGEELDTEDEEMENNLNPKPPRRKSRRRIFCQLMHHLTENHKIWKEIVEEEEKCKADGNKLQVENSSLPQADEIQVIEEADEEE

[5] = biological target: 3',5'-cyclic-AMP phosphodiesterase 4A (Homo sapiens, UniProt P27815); assay: Inhibition of human recombinant PDE4A pre-incubated for 5 mins before [3H]cAMP substrate addition and measured 20 mins post substrate addition by scintillation proximity assay; in short: as §1
Sequence of 3',5'-cyclic-AMP phosphodiesterase 4A (P27815 whole entry): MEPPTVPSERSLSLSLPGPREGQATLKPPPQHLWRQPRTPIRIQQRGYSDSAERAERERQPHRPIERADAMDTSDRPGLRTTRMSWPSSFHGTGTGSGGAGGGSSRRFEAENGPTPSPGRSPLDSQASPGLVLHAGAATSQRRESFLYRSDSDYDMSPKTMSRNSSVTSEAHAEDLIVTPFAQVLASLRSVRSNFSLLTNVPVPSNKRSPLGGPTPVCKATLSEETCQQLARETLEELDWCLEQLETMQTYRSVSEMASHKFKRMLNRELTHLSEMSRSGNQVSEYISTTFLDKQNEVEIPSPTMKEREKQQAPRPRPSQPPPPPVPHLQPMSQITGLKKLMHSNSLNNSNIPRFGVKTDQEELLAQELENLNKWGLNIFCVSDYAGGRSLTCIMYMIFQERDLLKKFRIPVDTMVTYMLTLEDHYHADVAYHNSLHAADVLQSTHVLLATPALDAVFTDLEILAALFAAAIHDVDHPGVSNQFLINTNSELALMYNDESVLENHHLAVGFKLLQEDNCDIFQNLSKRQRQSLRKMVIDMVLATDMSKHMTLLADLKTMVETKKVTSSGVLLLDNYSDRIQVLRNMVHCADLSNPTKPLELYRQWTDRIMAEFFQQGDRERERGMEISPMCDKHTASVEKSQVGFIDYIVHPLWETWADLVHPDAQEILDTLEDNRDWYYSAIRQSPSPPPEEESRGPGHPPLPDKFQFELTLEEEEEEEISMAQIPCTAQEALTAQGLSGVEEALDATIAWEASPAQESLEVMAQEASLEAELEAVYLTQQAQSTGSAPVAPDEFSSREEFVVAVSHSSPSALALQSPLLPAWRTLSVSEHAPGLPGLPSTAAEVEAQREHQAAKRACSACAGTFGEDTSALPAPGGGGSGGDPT

Structure (SMILES) | IC50 ([1]; read-out: IC50) | further results
Cc1cc(-c2cnnc3ccccc23)cnc1N1CCC(O)(c2ccc(F)nc2)CC1 |  | IC50 [1]: Not Active
COc1cc2nncc(-c3ccc(N4CCC(C)(O)CC4)nc3)c2cc1OC | 0.0184 µM | 
COc1cc2c(-c3ccc(N4CCC(C)(O)CC4)nc3)cnnc2cc1OCc1ccccc1 | 4.25 µM | 
COc1cc2nncc(-c3ccc(N4CCC(O)(c5cccnc5)CC4)nc3)c2cc1OC | 0.014 µM | 
COc1cc2c(-c3ccc(N4CCC(O)(c5cccnc5)CC4)nc3)cnnc2cc1OCc1ccccc1 | 1.55 µM | 
COc1cc2c(-c3ccc(N4CCC(C)(O)CC4)nc3)cnnc2cc1O | 10.8 µM | 
COc1cc2c(-c3ccc(N4CCC(O)(c5cccnc5)CC4)nc3)cnnc2cc1O | 6.62 µM | 
COc1cc2nncc(-c3cnc(N4CCC(O)(c5cccnc5)CC4)c(C)c3)c2cc1OC | 0.00152 µM | IC50 [2]: 8.73 µM; IC50 [3]: 3.07 µM; IC50 [4]: 4.11 µM; IC50 [5]: 7.83 µM
COc1cc2nncc(-c3cnc(N4CCC(O)(c5ccc(F)nc5)CC4)c(C)c3)c2cc1OC | 0.00286 µM | IC50 [2]: 30.6 µM; IC50 [3]: 3.7 µM; IC50 [4]: 6.54 µM; IC50 [5]: 25.4 µM
Cc1cc(-c2cnnc3cc4c(cc23)OCO4)cnc1N1CCC(O)(c2ccc(F)nc2)CC1 |  | IC50 [1]: Not Active
COc1cc2nncc(-c3cnc(N4CCC(O)(c5ccc(Cl)nc5)CC4)c(C)c3)c2cc1OC | 0.0098 µM | 
COc1cc2c(-c3cnc(N4CCC(O)(c5ccc(F)nc5)CC4)c(C)c3)cnnc2cc1OCc1ccccc1 | 0.35 µM | 
COc1cc2nncc(-c3cnc(N4CCC(O)(c5cccnc5)CC4)c(Cl)c3)c2cc1OC | 0.00552 µM | 
COc1cc2c(-c3cnc(N4CCC(O)(c5ccc(F)nc5)CC4)c(C)c3)cnnc2cc1OCc1ccc2ccccc2n1 | 0.518 µM | 
COc1cc2c(-c3cnc(N4CCC(O)(c5ccc(F)nc5)CC4)c(C)c3)cnnc2cc1OCCCF | 0.0793 µM | 
Cn1c(C(=O)c2ccc(Oc3ncccc3-c3ccccc3)cc2)nc2ccccc21 | 0.0186 µM | 
COc1ccc(-c2cccnc2Oc2ccc(C(=O)c3nc4ccccc4n3C)cc2)cc1 | 0.008 µM | 
Cn1c(C(=O)c2ccc(Oc3ncccc3-c3cccnc3)cc2)nc2ccccc21 | 0.00373 µM | IC50 [2]: 25.9 µM; IC50 [3]: 167 µM; IC50 [4]: 234 µM; IC50 [5]: 40.3 µM
Cn1c(C(=O)c2ccc(Oc3ncccc3C(=O)c3ccccc3)cc2)nc2ccccc21 |  | IC50 [1]: Not Active
COc1ccc(C(=O)c2cccnc2Oc2ccc(C(=O)c3nc4ccccc4n3C)cc2)cc1 |  | IC50 [1]: Not Active
CC(=O)N1CCC(C(=O)c2cccnc2Oc2ccc(C(=O)c3nc4ccccc4n3C)cc2)CC1 | > 1.9 µM | 
